Laboratory results from paper PMC10848874 (Bioorganic & medicinal chemistry, 2023).
Entries after “also recorded” stand apart in the source; their conditions may differ.

Assays:
PANC-1 cells = assay: Wound healing; assay type: cell-based, human; conditions: for Scratch gap closure: PANC-1 cells, 37 °C, 5% CO2; for PANC-1 cell migration in wound healing assay (in words): 0.5 and 1 μM
In short: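 PANC-1 cells in DMEM with 10% heat-inactivated FBS and 30 μg/mL gentamicin were seeded at about 1 × 10⁵ cells per well in 6-well plates and grown to 70–80% confluency. Each well was scratched with a sterile pipette tip, then medium and detached cells were removed. Duplicate wells received 0.5 or 1 μM test compound or control (final DMSO ≤0.2%). Closure was imaged by automated microscopy (4X) for 48 h.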

[1] = test system: purified bovine brain tubulin; assay: Inhibition of tubulin polymerization; assay type: biochemical; conditions: oxetane analogues compared with their ketone counterparts
In short: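 Bovine brain tubulin at 1 mg/mL (10 μM) in 0.8 M monosodium glutamate (pH 6.6) with 4% (v/v) DMSO and varied test compound concentrations, preincubated 15 min at 30 °C without GTP. The mix was chilled to 0 °C, then GTP added (0.1 mM final), and warmed to 30 °C over about 30 s.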

Structure (SMILES)	Scratch gap closure (PANC-1 cells; 0.5 μM compound)	Scratch gap closure (PANC-1 cells; 1 μM compound)	PANC-1 cell migration in wound healing assay (in words) (PANC-1 cells)	Inhibition of tubulin polymerization (in words) [1]
COc1cc(C2(c3c(-c4ccccc4)[nH]c4cc(Br)ccc34)COC2)cc(OC)c1OC [Compound 5c, 6-Bromo-2-phenyl-3-(3-(3,4,5-trimethoxyphenyl)oxetan-3-yl)-1H-indole]	gap is not completely closed after 40 h	gap remains open after 40 h	inhibited PANC-1 cell migration	at most weakly active as inhibitors of tubulin polymerization; also recorded: no significant tubulin assembly inhibition activity
COc1cc(C2(c3c(-c4ccccc4)[nH]c4c(OC)cccc34)COC2)cc(OC)c1OC [Compound 5h, 7-Methoxy-2-phenyl-3-(3-(3,4,5-trimethoxyphenyl)oxetan-3-yl)-1H-indole]	gap is not closed after 48 h	gap remains open after 48 h	inhibited PANC-1 cell migration	at most weakly active as inhibitors of tubulin polymerization; also recorded: no significant tubulin assembly inhibition activity
COc1cc(C2(c3c(-c4ccccc4)[nH]c4cc(Cl)ccc34)COC2)cc(OC)c1OC [Compound 5k, 6-Chloro-2-phenyl-3-(3-(3,4,5-trimethoxyphenyl)oxetan-3-yl)-1H-indole]				at most weakly active as inhibitors of tubulin polymerization; also recorded: no significant tubulin assembly inhibition activity
COc1ccc2[nH]c(-c3ccccc3)c(C3(c4cc(OC)c(OC)c(OC)c4)COC3)c2c1 [Compound 5l, 5-Methoxy-2-phenyl-3-(3-(3,4,5-trimethoxyphenyl)oxetan-3-yl)-1H-indole]				at most weakly active as inhibitors of tubulin polymerization; also recorded: no significant tubulin assembly inhibition activity
COc1ccc2c(C3(c4cc(OC)c(OC)c(OC)c4)COC3)c(-c3ccc(OC)c(O)c3)[nH]c2c1 [Compound 5m, 2-Methoxy-5-(6-methoxy-3-(3-(3,4,5-trimethoxyphenyl)oxetan-3-yl)-1H-indol-2-yl)phenol]				at most weakly active as inhibitors of tubulin polymerization; also recorded: no significant tubulin assembly inhibition activity
